Compound activity deposited in PubChem by Sanford-Burnham Center for Chemical Genomics.
A selection: hits, their analogues and other compounds. The true share with any hit is near 0.77%.
hIAP activ = increases human intestinal alkaline phosphatase activity. P09923. activation factor at 10 µM. AID 2524. purified human IAP, CDP-Star luminescence, 30 min; active compounds read high; 1 = vehicle-only enzyme, 0 = enzyme-free background. actives 0.16% (n = 330,000);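 active = activation factor of the enzyme at least 2-fold when tested at 20 µM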
Target sequence (P09923 whole entry, looked up): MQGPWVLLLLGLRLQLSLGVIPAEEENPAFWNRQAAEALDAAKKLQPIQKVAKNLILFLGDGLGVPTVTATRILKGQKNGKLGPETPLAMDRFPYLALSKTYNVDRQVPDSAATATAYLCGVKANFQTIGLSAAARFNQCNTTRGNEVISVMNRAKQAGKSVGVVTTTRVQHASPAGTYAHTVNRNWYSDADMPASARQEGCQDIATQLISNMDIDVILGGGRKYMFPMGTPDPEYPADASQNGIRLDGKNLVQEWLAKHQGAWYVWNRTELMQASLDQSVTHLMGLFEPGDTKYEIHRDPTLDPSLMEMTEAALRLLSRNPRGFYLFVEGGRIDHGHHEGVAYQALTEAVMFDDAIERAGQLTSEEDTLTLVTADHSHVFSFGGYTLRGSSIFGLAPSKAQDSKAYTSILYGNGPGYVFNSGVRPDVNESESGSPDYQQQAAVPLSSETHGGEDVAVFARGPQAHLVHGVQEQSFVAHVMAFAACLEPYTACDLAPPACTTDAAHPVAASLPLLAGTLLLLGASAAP
bIAP activator = increases bovine intestinal alkaline phosphatase activity. purified bovine IAP, CDP-star luminescence, 30 min; active compounds read high; fold of DMSO-control signal, blank-subtracted. activation factor at 20 µM. actives 0.17% (n = 200,000);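 active = activation factor of 2 or more at 20 µM, a signal rise over negative controls twice the positive control's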
mIAP activ = mouse IAP activation; actives 0.24% (n = 330,000); activation factor at 10 µM; AID 2805; muIAP, CDP-Star luminescence, 30 min; active compounds read high; 1 = vehicle-only enzyme signal, 0 = enzyme-free wells;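 active = activation factor of at least 2 at 20 µM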
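Assay system: mouse IAP enzyme / Compound: DMSO-dissolved test compounds / Timing: 30 min, room temperature / Measured by: luminescence from enzymatic CDP-Star hydrolysis / Control set: DMSO-only wells, enzyme-free buffer wells as negative control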
hIAP block = human IAP inhibition; purified IAP, CDP-Star luminescence, 30 min; actives 0.12% (n = 330,000); AID 2544; P09923; inhibition, % at 10 µM;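 active = inhibition reaching a set limit with compound at 10 µM in the primary screen, cut at about 35% in these data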;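 also: plate controls were DMSO wells with enzyme for no effect and no-enzyme buffer wells for full effect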
bIAP inhibitor = blocks bovine intestinal alkaline phosphatase activity | purified bovine IAP, CDP-star luminescence, 30 min | inhibition, % at 20 µM | 190,000 tested, under 10 active | AID 1019;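 active = over 50% inhibition of intestinal alkaline phosphatase at 20 µM in the single-dose screen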
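Assay system – bovine IAP enzyme · Quantity – bovine IAP at 1/65,000,000 final dilution · Detection – CDP-star luminescence signal · Times – 30 min reaction at room temperature · Also added – CDP-star substrate at 30 µM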
mIAP inh = mouse IAP inhibition; actives 0.2% (n = 330,000); inhibition, % at 10 µM; purified mouse IAP, CDP-Star luminescence, 30 min;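 active = inhibition of at least 40% at 10 µM in the primary screen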;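 also: plate controls were DMSO with enzyme for no effect and no enzyme wells for full effect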
* marks the source's active call; other numbers are inactive results; i = inactive; · = no result shown.

SMILES | hIAP activ | bIAP activator | mIAP activ | hIAP block | bIAP inhibitor | mIAP inh
O=C(c1ccc2nc(-c3ccco3)c(-c3ccco3)nc2c1)N1CCN(c2ccccc2)CC1 | 1 | 1 | 0.84 | -5 | 1 | 16
Cc1ccc(SCCNC(=S)Nc2ccccc2)cc1 | 1.3 | 0.6 | 2.2* | -27 | 37 | -115
COc1ccc(-c2csc(=Nc3ccccc3)n2CCO)cc1 | 1 | 2* | 0.91 | -3 | -95 | 9
CCCN1CCN(CCCNC(=O)C(CC)n2nc(C)n3c(cc4occc43)c2=O)CC1 (configuration not stated) | 1.1 | · | 1 | -6 | · | -3
CCOc1ccc(NC(=S)NC(=O)/C=C/c2ccco2)cc1 | 1.1 | · | 0.91 | -7 | · | 9
COc1ccc(-c2csc3ncnc(N4CCN(c5ccccc5[N+](=O)[O-])CC4)c23)cc1 | 0.7 | · | 0.9 | 30 | · | 10
O=C(c1ccccc1)C1CCN(C(=O)c2c(F)cccc2F)CC1 | 0.98 | · | 1 | 2 | · | -2
CS(=O)(=O)Nc1ccccc1C(=O)NCCSc1ccccc1 | 1.2 | · | 0.93 | -16 | · | 7
COc1ccc2c(c1)c(=O)cc(C)n2CC(=O)NCc1ccco1 | 1.1 | 5.3* | 1 | -9 | -430 | -1
C[C@@H](C(=O)Nc1ccc2ccccc2c1)[C@@H]1C[C@@]1(C)[C@@H](NC(=O)OCc1ccccc1)c1ccccc1 | 1 | · | 2* | -3 | · | -104
CCOP(=O)(OCC)C(NC(=O)Nc1ccc(Cl)cc1)C(N)=O (configuration not stated) | 1 | 0.9 | 0.95 | -2 | 13 | 5
N#C/C(=C(\O)c1cc(Cl)sc1Cl)c1nc2ccccc2[nH]1 | 1.1 | · | 0.94 | -12 | · | 6
Cc1ccc(NCC(=O)Nc2ccc(Br)cc2)cc1F | 1 | 0.8 | 1.1 | -1 | 22 | -10
O=C(NC(=S)Nc1ccccc1N1CCCC1)c1ccccc1Br | 1.1 | · | 0.67 | -13 | · | 34
COc1ccc(NC(=S)NNC(=O)CCn2cc([N+](=O)[O-])cn2)cc1 | 2.1* | 1.3 | 0.94 | -106 | -31 | 6
Cc1cccc(NC(=S)NC2CCCC2)c1 | 1.1 | 1.1 | 1.1 | -5 | -9 | -14
CC(C)(C)OC(=O)N1CSC[C@H]1C(=O)NC[C@H](CC(=O)O)c1ccc(Cl)cc1 | 1.1 | · | 1 | -7 | · | 0
CCOC(=O)CNC(=O)c1ccc(SCC)cc1 | 0.94 | · | 0.96 | 6 | · | 4
CC(Cc1cccs1)NC(=O)Nc1ccc(F)cc1 (configuration not stated) | 0.99 | 1 | 1.2 | 1 | 3 | -17
COc1ccc(CCNC(=O)c2cc(-c3ccc(Cl)c(Cl)c3)oc2C)cc1 | 0.93 | 1.1 | 3.4* | 7 | -9 | -243
CC1CCCCC1NC(=S)Nc1ccc(SC(F)F)cc1 (configuration not stated) | 1.1 | 0.8 | 3.3* | -10 | 21 | -227
Cc1ccc(S(=O)(=O)N2[C@@H](c3ccc(Br)cc3)C(C(=O)O)=CC[C@H]2c2cccs2)cc1 | 0.93 | · | 0.96 | 7 | · | 4
C=CCN1C(=O)/C(=C/c2ccc(-c3ccc(F)cc3)o2)SC1=S | 0.63 | · | 0.64 | 37* | · | 36
c1ccc2c(c1)CCN(c1ncnc3c1[nH]c1ccccc13)C2 | 1 | 2.1* | 1.3 | -3 | -113 | -26
CCOC(=O)c1c(N)sc(=S)c2c1CCC2 | 0.96 | 0.9 | 0.59 | 4 | 6 | 41*
SMILES | hIAP activ | bIAP activator | mIAP activ | hIAP block | bIAP inhibitor | mIAP inh
c1ccc2c3c([nH]c2c1)C(C1CCCCC1)N(Cc1ncc[nH]1)CC3 (configuration not stated) | 1.1 | 2.1* | 1.2 | -10 | -109 | -24
C1CCC(c2nn3c(-c4n[nH]c5c4CCC5)nnc3s2)CC1 | 1 | 4.3* | 0.98 | -1 | -334 | 2
COc1cc(CCN2C(=O)c3cccc4cccc(c34)C2=O)c(S(=O)(=O)N2CCC(C)CC2)cc1OC | 0.97 | 1.2 | 0.94 | 3 | -17 | 6
O=C(COC(=O)CCS(=O)(=O)c1ccc(F)cc1)NC1CCCCC1 | 1 | · | 0.93 | -1 | · | 7
CCc1ccc(N2CSC3=C(C#N)C(c4cccs4)CC(=O)N3C2)cc1 (configuration not stated) | 1 | 0.7 | 0.69 | -1 | 25 | 31
CC(C)CCNC(=O)c1ccc2c(SCC(=O)O)c3c(nc2c1)CCCC3 | 0.94 | 2.4* | 0.93 | 6 | -139 | 7
Cc1cccc(NC(=O)CC2C(=O)NCCN2C(=O)Nc2ccc(Cl)cc2)c1 (configuration not stated) | 0.96 | · | 1 | 4 | · | 0
CCOC(=O)c1sc(N=NC2=C(O)CCCC2=O)c(C(=O)OCC)c1C | 0.76 | 1.1 | 0.6 | 24 | -12 | 40*
CCOC(=O)c1ccc(NC(=O)NC2CC3CCC(C2)N3Cc2nnnn2Cc2ccco2)cc1 (configuration not stated) | 1.5 | 1.3 | 2.2* | -53 | -27 | -124
Cc1cc(C)cc(NC(=O)Nc2ccc(N3CCCCC3)cc2)c1 | 1.2 | · | 2* | -18 | · | -100
COc1cccc(NC(=O)COC(=O)C2CCCCC2)c1 | 0.97 | · | 1.1 | 3 | · | -11
CC(=O)NNc1ncnc2c1cnn2-c1ccc(C)cc1 | 3.1* | 1.3 | 0.81 | -206 | -28 | 18
CC1=C(C)C(=O)C(N2CCOCC2)=CC1=O | · | 0.9 | · | · | 14 | ·
Cn1c(C(O)c2ccc3c(c2)OCO3)nc2ccccc21 (configuration not stated) | 1.4 | 1.3 | 0.88 | -36 | -32 | 12
CCn1c(=O)c(C(=O)NNC(=O)c2ccc(Cl)cc2Cl)c(O)c2ccccc21 | 1.5 | · | 0.84 | -49 | · | 16
C[C@H](CO)N1C[C@H](C)[C@@H](CN(C)C(=O)Nc2ccc(C(F)(F)F)cc2)Oc2ccc(NC(=O)Nc3ccc4c(c3)OCO4)cc2C1=O | 0.93 | · | 2.4* | 7 | · | -138
COc1ccccc1NC(=O)Cc1nnc(SCC(=O)NC2=NCCS2)n1C | 1.1 | · | 1.1 | -8 | · | -14
COc1ccc(N2CCN(CNC(=O)c3ccccc3)CC2)cc1 | 1.2 | · | 1.1 | -19 | · | -6
Cc1cc(/C=N/n2cnnc2)c(C)n1-c1ccc(OCc2ccc(Cl)cc2Cl)cc1 | 1.2 | 2.5* | 1.2 | -23 | -148 | -18
O=C(Oc1ccccc1C(=O)N1CCOCC1)c1ccc(Br)cc1 | 1 | 2.2* | 0.89 | -2 | -118 | 11
Cc1ccc(C(NC(=O)NC(C)c2ccccc2)C(Cl)(Cl)Cl)cc1F (configuration not stated) | 0.87 | 0.7 | 14* | 13 | 26 | i
COCC(C)NS(=O)(=O)c1ccc(C(=O)NC(Cc2ccccc2)c2ccccc2)cc1 (configuration not stated) | 1 | · | 2.1* | 0 | · | -106
CCC(C)N(C(=O)Cn1nnc2ccccc21)C(C(=O)Nc1ccc(F)cc1)c1cccc(OC)c1 (configuration not stated) | 1.2 | 1.3 | 2.3* | -16 | -30 | -131
